Key:
[1] = folding enthalpy; higher = less favourable; fluorescence melt of hairpins on a sequencing array, two-state fit; conditions: sodium 0.088 M
In short: (§1)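 On a sequenced MiSeq flow cell, library hairpins with annealed Cy3 and quencher oligos were imaged for Cy3 fluorescence in 2.5 °C steps up to 60 °C, in 50 mM Na-HEPES pH 8.0, 25 mM NaCl. Normalisation used pre-quench Cy3 and control constructs. Bootstrapped two-state fits gave melting temperature and folding enthalpy, combined by inverse variance across four replicates and with fitted temperatures raised by 9.35 °C to match UV melts.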

[2] = melting temperature; fluorescence melt of hairpins on a sequencing array, two-state fit, raised by 9.35 °C to match UV melts; conditions: sodium 0.088 M
In short: as §1

| Sequence | folding enthalpy [1] [kcal/mol] | Tm [2] [°C] |
| --- | --- | --- |
| GCCCGCCGAAAGGCGGC (((.(((....)))))) | -7.03 | 66.6 |
| GCCCGCGAAAGCGAAGGC ((((((....)))..))) | -24.8 | 63.3 |
| GCCCGCGAAAGCGGAGGC ((((((....)))..))) | -13.7 | 60 |
| GCCCGGCGAAAGCCACGC ((..(((....)))..)) | -8.86 | 35.9 |
| GCCCGGCGAAAGCCTTGC ((..(((....)))..)) | -8.46 | 35.7 |
| GCCCGGCGAAAGCGGAGC ((.(.((....)).).)) | -14.8 | 54.8 |
| GCCCGGGCGAAAGCCGGC (((..(((....)))))) | -12.5 | 59.5 |
| GCCCGTGCGAAAGCAGGC (((..(((....)))))) | -12.4 | 52 |
| GCCCGTGGAAACATGGGC ((((.((....)).)))) | -46 | 61.2 |
| GCCCTACGAAAGTAGGC (((.(((....)))))) | -13 | 56.8 |
| GCCCTACGAAAGTATGGC (((.(((....))).))) | -34.3 | 49 |
| GCCCTCACGAAAGTGGGC (((..(((....)))))) | -19.4 | 53.5 |
| GCCCTCCGAAAGGAAGGC (((.(((....))).))) | -30.8 | 53 |
| GCCCTCCGAAAGGACGGC (((.(((....))).))) | -40.7 | 50.4 |
| GCCCTCGAAAGAGCTGGC ((((((....)))..))) | -24.7 | 42.3 |
| GCCCTCGAAAGAGGAGGC ((((((....)))..))) | -17 | 51.9 |
| GCCCTCGAAAGAGTCGGC ((((((....)))..))) | -24.1 | 40.9 |
| GCCCTCGGAAACGAAGGC (((.(((....))).))) | -34.1 | 46.6 |
| GCCCTCTCGAAAGAGGGC (((..(((....)))))) | -40.5 | 68.1 |
| GCCCTGCGAAAGCAAGGC (((.(((....))).))) | -33.9 | 55.7 |
| GCCCTGCGAAAGCACCGC ((..(((....)))..)) | -7.84 | 32.4 |
| GCCCTGCGAAAGCCCGGC (((..((....))..))) | -23 | 39.1 |
| GCCCTGCGAAAGCGCGGC (((..((....))..))) | -21.5 | 54.5 |

| Sequence | folding enthalpy [1] [kcal/mol] | Tm [2] [°C] |
| --- | --- | --- |
| GCCCTGGGAAACCAAGGC (((.(((....))).))) | -30.1 | 44.8 |
| GCCCTTCCGAAAGGAGGC (((..(((....)))))) | -17.7 | 41.1 |
| GCCCTTCGAAAGAACGGC (((.(((....))).))) | -29.7 | 42.2 |
| GCCCTTGGAAACAAGAGC ((.((((....)))).)) | -21.4 | 37.6 |
| GCCCTTGGAAACAGGGGC ((((.((....)).)))) | -41.4 | 54.4 |
| GCCGAACGAAAGTTAGGC (((.(((....))).))) | -36.2 | 60.9 |
| GCCGAAGGAAACTTCGAC (.(((((....))))).) | -19.8 | 41 |
| GCCGACCGAAAGGTAGGC (((.(((....))).))) | -37.5 | 69.3 |
| GCCGACGAAAGTCCTGGC ((((((....)))..))) | -20.2 | 45.1 |
| GCCGACGAAAGTCTTGGC ((((((....)))..))) | -23.2 | 48.1 |
| GCCGACGCGAAAGCGGGC (((..(((....)))))) | -18.1 | 65.9 |
| GCCGAGACGAAAGTCGGC (((..(((....)))))) | -28.4 | 61.8 |
| GCCGAGCGAAAGCCCAGC ((.(.((....)).).)) | -12.4 | 35.8 |
| GCCGAGCGAAAGCCGGGC (((..((....))..))) | -13.3 | 67.2 |
| GCCGAGCGAAAGCGCTGC ((.(.((....)).).)) | -12.4 | 45.6 |
| GCCGAGCGAAAGCTAAGC ((..(((....)))..)) | -16.3 | 40 |
| GCCGAGCGAAAGCTACGC ((..(((....)))..)) | -12.1 | 45.8 |
| GCCGAGCGAAAGCTCAGC ((.((((....)))).)) | -18.1 | 58 |
| GCCGAGCGAAAGCTCTGC ((.((((....)))).)) | -28.5 | 58.7 |
| GCCGAGCGAAAGCTTCGC ((..(((....)))..)) | -11.3 | 49.2 |
| GCCGAGCGAAAGCTTTGC ((..(((....)))..)) | -12.6 | 39.1 |
| GCCGAGTCGAAAGACGGC (((..(((....)))))) | -21.2 | 56.6 |
| GCCGATGGAAACGTTGGC (((.(.(....).).))) | -25.5 | 43 |

Reference: the array DNA melting data of Ke et al. (doi:10.1101/2024.01.08.574731)
